The list is not random: actives were taken first. Their share in the collection is about 1.9%.
LEDGF integ inh – blocks HIV-1 LEDGF/p75-dependent DNA integration | TR-FRET IN-LEDGF/p75 DNA integration, Eu/Cy5 | inhibition, % at 3.7 µM | 0.64% of 370,000 active;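 active = inhibition above the screen-wide mean plus 3 SD, cut at about 13% in these data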;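 also: signal is the Cy5 over europium emission ratio at 671 and 618 nm; 0% = plate median of compound wells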
MBD2 inh – inhibitors of human MBD2 binding to methylated oligonucleotide. TR-FRET. inhibition, % at 4.4 µM. 0.31% of 370,000 active. AID 686964; in the data active = inhibition above about 13%
TDP2 absorb – TDP2 (human) inhibition, absorbance primary screen; recombinant TDP2, T5PNP hydrolysis, p-nitrophenol absorbance 415 nm; inhibition, % at 12.8 µM; 0.34% of 370,000 active; AID 720702;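 active = inhibition above the mean of all tested compounds plus 3 SD, set per campaign, cut at about 25% in these data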;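 also: 0% = DMSO with enzyme and 100% = buffer with substrate but no TDP2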
Target sequence (O95551 whole entry, looked up): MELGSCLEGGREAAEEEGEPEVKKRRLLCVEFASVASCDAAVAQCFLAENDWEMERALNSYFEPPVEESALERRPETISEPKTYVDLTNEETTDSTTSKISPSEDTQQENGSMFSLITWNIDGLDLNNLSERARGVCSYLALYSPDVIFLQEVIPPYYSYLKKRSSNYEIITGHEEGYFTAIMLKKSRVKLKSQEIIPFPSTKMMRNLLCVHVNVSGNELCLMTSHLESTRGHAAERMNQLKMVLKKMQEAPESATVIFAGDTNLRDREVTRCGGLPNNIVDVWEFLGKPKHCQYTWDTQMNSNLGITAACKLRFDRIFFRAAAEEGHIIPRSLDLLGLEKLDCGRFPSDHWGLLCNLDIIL
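Evaluation: % inhibition relative to enzyme-containing and enzyme-free wells. Material: recombinant human TDP2. Benchmarks: enzyme-free and DMSO wells. Timing: enzyme reaction with compound for 2 h at 37 °C. Compound dosing: 12.8 µM only. Measured by: p-Nitrophenol epi absorbance. Reagent: T5PNP substrate at 5 mM, a TopII-DNA adduct mimic. Replication: single well per compound.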
UHRF1 MBD2 ctr – UHRF1 methyl-DNA binding inhibition. 0.75% of 370,000 active. inhibition, % at 4.4 µM. UHRF1 binding to methylated oligo, TR-FRET; in the data active = inhibition above about 21%;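 also: UHRF1 SRA domain binding a hemimethylated CpG hairpin DNA probe; 0% = median of test compound wells and 100% = reference inhibitor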
Rin1-Abl PPI inh – inhibitors of human Rin1-Abl protein interaction; TR-FRET Rin1/Abl binding, biochemical; 0.4% of 360,000 active; inhibition, % at 7.35 µM; AID 588664; in the data active = inhibition above about 5%, passing the limit was not always enough
Starred values were filed as active, the others as inactive.

For COc1ccc(-c2nnn(CC(=O)N(CCCO)C(C(=O)NC3CCCC3)c3ccncc3)n2)cc1 (configuration not stated) the results were LEDGF integ inh -9, MBD2 inh -1, TDP2 absorb -2, UHRF1 MBD2 ctr 28* and Rin1-Abl PPI inh 3.
Screening COc1ccc(/C=C2\CC3(OC(=O)c4cccc(F)c4)CCCN2C3)cc1 (configuration not stated) returned LEDGF integ inh -2, MBD2 inh 7, TDP2 absorb -4 and UHRF1 MBD2 ctr 0.
Screening CN(CCNC(=O)CCCOc1cc(=O)n(C)c2ccccc12)Cc1ccccc1 returned LEDGF integ inh 1, MBD2 inh 6, TDP2 absorb 0, UHRF1 MBD2 ctr 21* and Rin1-Abl PPI inh 2.
Clc1cccc(OCCn2cncn2)c1Cl was read as LEDGF integ inh -1, MBD2 inh 0, TDP2 absorb -2, UHRF1 MBD2 ctr -1 and Rin1-Abl PPI inh 6.
For COc1ccc(C(=O)c2ccc3oc(-c4ccc(OC)cc4)c(C#CCCO)c3c2)cc1 the results were LEDGF integ inh 0, MBD2 inh -5, TDP2 absorb 4, UHRF1 MBD2 ctr -2 and Rin1-Abl PPI inh 3.
`COc1ccc(CCN2CCCC(CN(C)Cc3cc(Cl)c(O)c(OC)c3)C2)cc1` (configuration not stated) gave LEDGF integ inh 1, MBD2 inh -1, TDP2 absorb 8, UHRF1 MBD2 ctr 54* and Rin1-Abl PPI inh 1.
N#Cc1ccsc1NC(=O)COC(=O)CCCSc1nc2ccccc2s1 was read as LEDGF integ inh 1, MBD2 inh 8, TDP2 absorb 5, UHRF1 MBD2 ctr 75* and Rin1-Abl PPI inh 1.
Screening C=CCOC(=O)N[C@@H](c1coc2ccccc2c1=O)[C@@H](C)/C=C/CC(=O)OC returned LEDGF integ inh 6, MBD2 inh -6, TDP2 absorb -6 and UHRF1 MBD2 ctr -3.
For CC1CCCC(NC(=O)COC(=O)c2ccc(S(=O)(=O)N3CCOCC3)cc2)C1C (configuration not stated) the results were LEDGF integ inh -2, MBD2 inh 12, TDP2 absorb -3, UHRF1 MBD2 ctr 21* and Rin1-Abl PPI inh -2.
`COc1cccc(-c2ccc(CC[C@H]3O[C@H]4CC[C@H](CO)O[C@H]4C[C@H]3NS(C)(=O)=O)cc2)c1` gave LEDGF integ inh 1, MBD2 inh 1, TDP2 absorb 15 and UHRF1 MBD2 ctr -2.
Screening COc1ccc(CNC(=O)c2cc(S(=O)(=O)N3CCCCC3)ccc2N2CCOCC2)cc1OC returned LEDGF integ inh -3, MBD2 inh 1, TDP2 absorb -2, UHRF1 MBD2 ctr 30* and Rin1-Abl PPI inh 3.
For Cc1cccc(-c2cccc3c4c([nH]c23)[C@@H]2C[C@H](N(C)C(=O)c3ccccc3F)[C@H]([C@H](C)O)CN2CC4)c1 the results were LEDGF integ inh -2, MBD2 inh -3, TDP2 absorb 7 and UHRF1 MBD2 ctr -4.
Screening Oc1cc(NCc2ccc(F)cc2)cc2cccnc12 returned LEDGF integ inh 12, MBD2 inh -10, TDP2 absorb 4, UHRF1 MBD2 ctr -8 and Rin1-Abl PPI inh 0.
For CCn1c(SCC(N)=O)nc2ccccc2c1=O the results were LEDGF integ inh -2, MBD2 inh 4, TDP2 absorb 3, UHRF1 MBD2 ctr 25* and Rin1-Abl PPI inh 0.
For CCOC(=O)c1c(C)oc2c1c(C=NCc1ccccn1)c(O)c1ccccc12 the results were LEDGF integ inh 17*, MBD2 inh -6, TDP2 absorb 30*, UHRF1 MBD2 ctr 7 and Rin1-Abl PPI inh -1.
Screening CC[C@@]1(C(=O)OC)N[C@H](CN(C)C(=O)Nc2ccc(F)cc2)[C@@H]2C(=O)N(C)C(=O)[C@@H]21 returned LEDGF integ inh -2, MBD2 inh 11, TDP2 absorb 0, UHRF1 MBD2 ctr 21* and Rin1-Abl PPI inh -2.
`CC(C)(C)NC(=S)N/N=C/c1c(Cl)cccc1Cl` gave LEDGF integ inh 3, MBD2 inh 0, TDP2 absorb 6, UHRF1 MBD2 ctr 36* and Rin1-Abl PPI inh -2.
For C=CCC[C@H](CCCCC)OC(=O)/C=C/[C@@H](O)[C@H](O)C[C@H](O)CC=C the results were LEDGF integ inh -1, MBD2 inh 1, TDP2 absorb 3 and UHRF1 MBD2 ctr 2.

Screens: PubChem BioAssay, The Scripps Research Institute Molecular Screening Center
